Active and inactive are the calls of the source. No cut-off for these calls is given here.
Columns and labels:
[1] = target: T1, Nuclear receptor subfamily 0 group B member 2 (Homo sapiens) (UniProt Q15466); experiment: Displacement of [5,5'-3H2]AHPN from recombinant human GST-SHP partner nuclear orphan receptor at 50 uM
T1 sequence (whole entry): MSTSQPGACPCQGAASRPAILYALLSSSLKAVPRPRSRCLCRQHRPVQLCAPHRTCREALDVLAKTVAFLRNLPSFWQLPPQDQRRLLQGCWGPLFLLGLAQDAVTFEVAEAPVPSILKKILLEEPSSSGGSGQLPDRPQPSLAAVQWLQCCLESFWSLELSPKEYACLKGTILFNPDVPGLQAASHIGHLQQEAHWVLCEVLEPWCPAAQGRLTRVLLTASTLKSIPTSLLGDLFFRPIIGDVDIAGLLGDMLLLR
Outline: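 GST–human SHP fusion (150–500 ng) on glutathione-Sepharose beads preincubated on ice 45 min with unlabeled compound (50 µM final) in 0.4 mL binding buffer. [5,5′-3H2]AHPN (5 nM final) then added for 2 h at 4 °C. Beads washed, counted by scintillation directly or after elution with 50 mM NaHCO3/1% SDS.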

KG-1 [2] = experiment: Growth inhibition of retinoid-resistant KG1 cells at 5 uM after 48 hrs; type: functional; conditions: Homo sapiens, KG-1, 48 h
Outline: (§1)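 KG-1 cells grown in RPMI-1640 with 5% heat-inactivated FBS and gentamycin, seeded in 3 mL medium plus 5% FBS, incubated overnight. Compound then added in Me2SO (0.1% final), cells incubated for the stated time, harvested and counted by hemocytometer.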

[3] = target: Receptor-type tyrosine-protein phosphatase C, CD45 (Homo sapiens) (UniProt P08575); experiment: Inhibition of CD45 PTP at 10 uM relative to control by fluorescence spectrometry
Sequence of Receptor-type tyrosine-protein phosphatase C, CD45 (Homo sapiens) (P08575 whole entry, looked up): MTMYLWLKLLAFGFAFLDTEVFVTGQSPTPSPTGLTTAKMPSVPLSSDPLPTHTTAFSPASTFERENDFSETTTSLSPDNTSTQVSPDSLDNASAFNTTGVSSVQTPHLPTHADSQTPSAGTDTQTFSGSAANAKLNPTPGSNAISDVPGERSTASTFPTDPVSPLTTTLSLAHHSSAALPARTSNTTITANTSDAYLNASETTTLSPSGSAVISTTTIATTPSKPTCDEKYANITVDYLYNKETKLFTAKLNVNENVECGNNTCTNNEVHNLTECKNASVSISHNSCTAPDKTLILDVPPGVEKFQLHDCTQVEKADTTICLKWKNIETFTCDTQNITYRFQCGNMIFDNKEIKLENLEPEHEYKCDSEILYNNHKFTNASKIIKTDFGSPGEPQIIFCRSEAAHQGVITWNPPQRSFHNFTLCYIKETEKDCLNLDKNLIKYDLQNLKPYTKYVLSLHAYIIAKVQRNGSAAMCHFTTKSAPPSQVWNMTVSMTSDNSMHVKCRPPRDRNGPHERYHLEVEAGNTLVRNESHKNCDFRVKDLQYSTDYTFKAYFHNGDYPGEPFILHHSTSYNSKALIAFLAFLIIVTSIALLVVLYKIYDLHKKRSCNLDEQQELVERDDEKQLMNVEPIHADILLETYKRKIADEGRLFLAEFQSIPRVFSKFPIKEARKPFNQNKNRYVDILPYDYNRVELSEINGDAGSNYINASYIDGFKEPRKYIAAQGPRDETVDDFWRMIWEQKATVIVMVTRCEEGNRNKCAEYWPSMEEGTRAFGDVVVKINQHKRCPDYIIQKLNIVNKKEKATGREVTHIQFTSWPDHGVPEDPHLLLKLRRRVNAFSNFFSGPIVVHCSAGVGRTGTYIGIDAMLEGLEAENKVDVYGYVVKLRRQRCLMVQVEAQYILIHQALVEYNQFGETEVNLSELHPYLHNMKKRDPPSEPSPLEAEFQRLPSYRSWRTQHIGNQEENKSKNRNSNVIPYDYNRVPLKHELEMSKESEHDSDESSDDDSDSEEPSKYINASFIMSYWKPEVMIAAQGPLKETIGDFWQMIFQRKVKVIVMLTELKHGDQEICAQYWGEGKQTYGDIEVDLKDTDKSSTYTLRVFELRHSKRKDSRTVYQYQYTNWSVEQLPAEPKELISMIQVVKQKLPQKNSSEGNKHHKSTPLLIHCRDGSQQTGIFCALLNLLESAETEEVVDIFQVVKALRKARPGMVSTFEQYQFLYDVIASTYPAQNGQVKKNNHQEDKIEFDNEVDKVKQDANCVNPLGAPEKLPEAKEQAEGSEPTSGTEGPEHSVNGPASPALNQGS

KG-1 [4] = experiment: Inhibition of cell proliferation in retinoid-resistant KG1 cells after 48 hrs; type: functional, cell-based; conditions: Homo sapiens, KG-1, 48 h; outline: as §1
[5] = target: T2, Tyrosine-protein phosphatase non-receptor type 11 (Homo sapiens, UniProt Q06124); experiment: Inhibition of SHP2 PTP by fluorescence spectroscopy
T2 sequence (Q06124 whole entry): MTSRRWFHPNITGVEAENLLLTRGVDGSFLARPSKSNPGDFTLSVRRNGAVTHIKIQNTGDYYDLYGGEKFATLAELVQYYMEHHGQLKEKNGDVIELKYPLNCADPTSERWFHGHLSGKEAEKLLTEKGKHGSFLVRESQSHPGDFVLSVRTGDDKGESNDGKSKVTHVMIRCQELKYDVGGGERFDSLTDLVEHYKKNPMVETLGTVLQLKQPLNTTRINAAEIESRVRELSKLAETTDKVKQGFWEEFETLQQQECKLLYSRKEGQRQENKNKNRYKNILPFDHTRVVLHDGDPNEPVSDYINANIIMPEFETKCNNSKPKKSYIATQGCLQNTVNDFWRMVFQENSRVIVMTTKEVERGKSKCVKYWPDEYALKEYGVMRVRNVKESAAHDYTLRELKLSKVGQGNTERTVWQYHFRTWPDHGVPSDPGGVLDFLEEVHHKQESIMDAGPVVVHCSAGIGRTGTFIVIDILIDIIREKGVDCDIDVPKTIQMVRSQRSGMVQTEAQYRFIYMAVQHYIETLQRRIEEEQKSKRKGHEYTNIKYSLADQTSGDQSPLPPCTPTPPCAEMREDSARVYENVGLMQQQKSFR

MDA-MB-231 [6] = experiment: Growth inhibition of retinoid-resistant MDA-MB-231 cells at 1 uM relative to control; type: functional; conditions: Homo sapiens
Outline: (§2)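 Cells seeded at 2 × 10^3 per well for H292 and DU-145 (RPMI-1640, 10% FBS) or 4 × 10^3 for MDA-MB-231 (DMEM, 10% FBS), 37 °C, 6% CO2. After 24 h attachment, treated 72 h with compound in Me2SO (0.1% final); media and compound renewed at 48 h. Viable cells by MTS reduction; triplicates per concentration.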

[7] = Growth inhibition of retinoid-resistant H292 cells at 1 uM relative to control; type: functional; conditions: Homo sapiens, NCI-H292; outline: as §2
[8] = Growth inhibition of retinoid-resistant H292 cells after 72 hrs; type: functional, cell-based; conditions: Homo sapiens, NCI-H292, 72 h; outline: as §2
KG-1 [9] = experiment: Inhibition of cell proliferation in retinoid-resistant KG1 cells at 1 uM after 48 hrs relative to control; type: functional; conditions: Homo sapiens, KG-1, 48 h; outline: as §1
MDA-MB-231 [10] = experiment: Growth inhibition of retinoid-resistant MDA-MB-231 cells after 72 hrs; type: functional, cell-based; conditions: Homo sapiens, MDA-MB-231, 72 h; outline: as §2
KG-1 [11] = experiment: Induction of apoptosis in retinoid-resistant KG1 cells at 5 uM after 48 hrs; type: functional, Homo sapiens
Outline: (§3)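 Apoptotic cells scored by acridine orange staining. KG-1, HL-60R or MDA-MB-231 cells seeded in medium with 5% FBS, incubated overnight, then exposed to compound in Me2SO (0.1% final) for the stated time.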

DU-145 [12] = experiment: Growth inhibition of retinoid-resistant DU145 cells at 1 uM relative to control; type: functional; conditions: Homo sapiens; outline: as §2
DU-145 [13] = experiment: Growth inhibition of retinoid-resistant DU145 cells after 72 hrs; type: functional, cell-based; conditions: Homo sapiens, DU-145, 72 h; outline: as §2
KG-1 [14] = experiment: Induction of apoptosis in retinoid-resistant KG1 cells at 1 uM after 48 hrs; type: functional, Homo sapiens; outline: as §3
KG-1 [15] = experiment: Inhibition of cell proliferation of KG1 cells; type: functional, cell-based; conditions: Homo sapiens; outline: as §1
Mus musculus = experiment: Inhibition of TPA-induced ornithine decarboxylase in mouse dorsal epidermis applied topically after 1 hr; type: functional
Trachea = experiment: Reversal of keratinization in vitamin A-deficient hamster trachea after 10 days by TOC assay; type: functional, tissue-based; conditions: Cricetinae, 240 h
F9 = experiment: Induction of terminal differentiation in mouse F9 cells assessed by measuring secreted plasminogen activator activity after 3 days; type: functional, cell-based; conditions: F9, 72 h, read-out: IC50 (the source's name)
[16] = Antiproliferative activity against HMVE cells; type: functional, cell-based; conditions: Homo sapiens
[17] = Inhibition of HMVE cell proliferation at 0.5 uM relative to control; type: functional; conditions: Homo sapiens
MDA-MB-231 [18] = experiment: Induction of apoptosis in retinoid-resistant MDA-MB-231 cells at 1 uM after 96 hrs; type: functional, Homo sapiens; outline: as §3
[19] = (§4) Induction of apoptosis in tran-RA-resistant HL60R cells at 1 uM after 24 hrs; type: functional, Homo sapiens
HL60R = experiment: as §4; type: functional; conditions: Homo sapiens

Row | IC50 (MDA-MB-231 [10]) [µM] | IC50 (DU-145 [13]) [µM] | Structure (SMILES) | inhibition at 5 µM (KG-1 [2]) [%] | IC50 (KG-1 [4]) [µM] | inhibition at 1 µM (MDA-MB-231 [6]) [%] | inhibition at 1 µM [7] [%] | IC50 [8] [µM] | inhibition at 1 µM (KG-1 [9]) [%] | Activity (KG-1 [11]) [%] | inhibition at 1 µM (DU-145 [12]) [%] | Activity (KG-1 [14]) [%] | IC50 [16] [µM] | inhibition at 0.5 µM [17] [%] | further results
1 | – | – | CC(=O)NCCCOc1cc(/C=C/C(=O)O)ccc1-c1ccc(O)c(C23CC4CC(CC(C4)C2)C3)c1 | – | – | – | – | – | – | – | – | – | – | – | Activity [1]: 72%
2 | 71 | 52 | Oc1ccc(-c2ccc(-c3nnn[nH]3)cc2Cl)cc1C12CC3CC(CC(C3)C1)C2 | 21 | > 5 | 0 | 3 | 14 | 13 | 2 | 0 | 2 | – | – | inhibition [3]: 46%; IC50 [5]: 1.3 µM
3 | > 5 | > 5 | CCOP(=O)(O)/C=C/c1ccc(-c2ccc(O)c(C34CC5CC(CC(C5)C3)C4)c2)c(Cl)c1 | 0 | > 5 | 3 | 2 | > 5 | 0 | 0 | 3 | 0 | – | – | –
4 | 6.3 | 3.5 | O=C(/C=C/c1ccc(-c2ccc(O)c(C34CC5CC(CC(C5)C3)C4)c2)c(Cl)c1)NO | 0 | > 5 | 4 | 6 | 9 | 0 | 4 | 7 | – | – | – | IC50 (KG-1 [15]): > 5 µM; Activity [1]: 7%
5 | 19 | 7 | OB(O)/C=C/c1ccc(-c2ccc(O)c(C34CC5CC(CC(C5)C3)C4)c2)c(Cl)c1 | 0 | > 5 | 3 | 0 | 7.2 | 0 | 4 | 2 | 4 | – | – | IC50 (KG-1 [15]): > 5 µM; Activity [1]: 0%
6 | – | – | CC1(C)CCC(C)(C)c2cc(-c3ccc4cc(C(=O)O)ccc4c3)ccc21 | – | – | – | – | – | – | – | – | – | – | – | ID50 (Mus musculus): 2 nmol; IC50 (Trachea): 0.007 nM; EC50 (F9): 0.001 µM
7 | – | – | O=C(O)c1ccc2c(Cl)c(-c3ccc(O)c(C45CC6CC(CC(C6)C4)C5)c3)ccc2c1 | – | – | – | – | – | – | – | – | – | 0.5 | 45 | –
8 | – | – | O=C(O)/C=C/c1ccc(-c2ccc(O)c(C34CC5CC(CC(C5)C3)C4)c2)cc1 [ADAROTENE] | – | – | – | – | – | – | – | – | – | 0.1 | 90 | inhibition [3]: 84%
9 | – | – | Oc1ccc2cc(-c3ccc(O)c(C45CC6CC(CC(C6)C4)C5)c3)ccc2c1 | – | – | – | – | – | – | – | – | – | > 0.5 | 15 | –
10 | – | – | CC1(C)CCC(C)(C)c2cc(-c3ccc(/C=C/C(=O)O)cc3)ccc21 | – | – | – | – | – | – | – | – | – | – | – | ID50 (Mus musculus): 7.5 nmol; IC50 (Trachea): 0.32 nM; EC50 (F9): 0.0003 µM
11 | – | – | O=C(O)c1ccc2cc(-c3ccc(O)c(C45CC6CC(CC(C6)C4)C5)c3)ccc2c1 [O-DEMETHYLATED ADAPALENE] | – | – | – | – | – | – | – | – | – | 0.3 | – | ID50 (Mus musculus): 66 nmol; Activity (MDA-MB-231 [18]): 46%; Activity [19]: 98%; Activity [1]: 53%
12 | > 10 | > 10 | N#CC(C#N)=Cc1ccc(-c2ccc(O)c(C34CC5CC(CC(C5)C3)C4)c2)c(Cl)c1 | 0 | > 5 | 0 | 0 | > 10 | 0 | 3 | 4 | 0 | – | – | IC50 (KG-1 [15]): > 5 µM
13 | – | – | Cc1c(-c2ccc(O)c(C34CC5CC(CC(C5)C3)C4)c2)ccc2cc(C(=O)O)ccc12 | – | – | – | – | – | – | 73 | – | – | – | – | Activity at 1 µM (KG-1 [14]; Homo sapiens, KG-1, 48 h): 51%
14 | – | – | CC1(C)CCC(C)(C)c2cc(/C(=N\O)c3ccc4cc(C(=O)O)ccc4c3)ccc21 | – | – | – | – | – | – | – | – | – | – | 30 | –
15 | 24 | 15 | O=C1NC(=O)/C(=C/C=C/c2ccc(-c3ccc(O)c(C45CC6CC(CC(C6)C4)C5)c3)c(Cl)c2)S1 | 2 | – | 0 | 2 | 23 | 0 | 2 | 0 | 2 | – | – | Activity [1]: 69%
16 | 21 | 14 | Oc1ccc(-c2ccc(/C=C/c3nnn[nH]3)cc2Cl)cc1C12CC3CC(CC(C3)C1)C2 | 31 | 13 | 0 | 3 | 16 | 0 | 12 | 0 | 10 | – | – | –
17 | – | – | O=C(O)c1ccc2ccc(-c3ccc(O)c(C45CC6CC(CC(C6)C4)C5)c3)cc2c1 | – | – | – | – | – | – | – | – | – | > 0.5 | 15 | Activity (HL60R): inactive
18 | – | – | CC1=C(/C=C/C(C)=C/C=C/C(C)=C/C(=O)O)C(C)(C)CCC1 [TRETINOIN] | – | – | – | – | – | – | – | – | – | > 0.5 | 10 | ID50 (Mus musculus): 0.19 nmol; IC50 (Trachea): 0.01 nM
19 | 14 | 7.8 | O=CC(=O)/C=C/c1ccc(-c2ccc(O)c(C34CC5CC(CC(C5)C3)C4)c2)c(Cl)c1 | 38 | 10 | 0 | 7 | 7 | 11 | 6 | 0 | 5 | – | – | –
20 | – | – | Cc1c(-c2ccc3c(c2)C(C)(C)CCC3(C)C)ccc2cc(C(=O)O)ccc12 | – | – | – | – | – | – | – | – | – | – | – | ID50 (Mus musculus): 66 nmol; IC50 (Trachea): 0.08 nM; EC50 (F9): 0.003 µM

Reference: ChEMBL document CHEMBL1143670, “An adamantyl-substituted retinoid-derived molecule that inhibits cancer cell growth and angiogenesis by inducing apoptosis and binds to small heterodimer partner nuclear receptor: effects of modifying its carboxylate group on apoptosis, proliferation, and protein-tyrosine phosphatase activity” (J Med Chem, 2007)
